Data published in ChEMBL document CHEMBL1123186, “Enzymatic phosphorylation of the antiherpetic agent 9-[(2,3-dihydroxy-1-propoxy)methyl]guanine” (1986).
Values after ≈ are worked out from the molar mass of the structure shown.

What was measured:
Format in all cases: functional
MRC5 [1] = test: Compound was tested for 50% inhibition of HSV-1 induced cytopathic effect in MRC-5 cells; details: Homo sapiens, read-out: ED50 (the source's name)
Human alphaherpesvirus 1 [2] = test: Phosphorylation by HSV-1 thymidine kinase
In short: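 Affinity-purified HSV1 TK (1 unit) from infected HeLa cells, 37 °C for 1 h, with 40 µg nucleoside in 50% Me2SO. Buffer: 50 mM Tris pH 7.5, 5 mM MgCl2, 5 mM ATP, 2 mM DTT, 2.5 mM NaF, 15 mM phosphocreatine, creatine kinase and BSA. Nucleoside and phosphates separated by anion-exchange HPLC (KH2PO4 gradient, pH 3.0) and quantified from peak areas.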

Human alphaherpesvirus 1 [3] = test: Compound was tested for the inhibition of HSV-1 polymerase; set-up: concentration or dose not given beside the values
In short: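 Analog first phosphorylated 3 h at 37 °C with HSV1 TK, GMP kinase, creatine kinase/phosphocreatine, 5 mM ATP and HSV1-infected HeLa crude extract; 20 µL aliquots added to 100 µL polymerase mix with 50 mM Tris pH 8, 5 mM MgCl2, activated salmon sperm DNA, 0.05 mM each dNTP ([3H]dTTP), 0.1 M (NH4)2SO4, and infected-HeLa extract or purified HSV1 polymerase; 1 h 37 °C; TCA-precipitable counts.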

[4] = molecular target: T1, DNA polymerase alpha catalytic subunit (Homo sapiens) (UniProt P09884); test: Compound was tested for the inhibition of HeLa DNA polymerase; details: concentration not given here
T1 sequence (whole entry): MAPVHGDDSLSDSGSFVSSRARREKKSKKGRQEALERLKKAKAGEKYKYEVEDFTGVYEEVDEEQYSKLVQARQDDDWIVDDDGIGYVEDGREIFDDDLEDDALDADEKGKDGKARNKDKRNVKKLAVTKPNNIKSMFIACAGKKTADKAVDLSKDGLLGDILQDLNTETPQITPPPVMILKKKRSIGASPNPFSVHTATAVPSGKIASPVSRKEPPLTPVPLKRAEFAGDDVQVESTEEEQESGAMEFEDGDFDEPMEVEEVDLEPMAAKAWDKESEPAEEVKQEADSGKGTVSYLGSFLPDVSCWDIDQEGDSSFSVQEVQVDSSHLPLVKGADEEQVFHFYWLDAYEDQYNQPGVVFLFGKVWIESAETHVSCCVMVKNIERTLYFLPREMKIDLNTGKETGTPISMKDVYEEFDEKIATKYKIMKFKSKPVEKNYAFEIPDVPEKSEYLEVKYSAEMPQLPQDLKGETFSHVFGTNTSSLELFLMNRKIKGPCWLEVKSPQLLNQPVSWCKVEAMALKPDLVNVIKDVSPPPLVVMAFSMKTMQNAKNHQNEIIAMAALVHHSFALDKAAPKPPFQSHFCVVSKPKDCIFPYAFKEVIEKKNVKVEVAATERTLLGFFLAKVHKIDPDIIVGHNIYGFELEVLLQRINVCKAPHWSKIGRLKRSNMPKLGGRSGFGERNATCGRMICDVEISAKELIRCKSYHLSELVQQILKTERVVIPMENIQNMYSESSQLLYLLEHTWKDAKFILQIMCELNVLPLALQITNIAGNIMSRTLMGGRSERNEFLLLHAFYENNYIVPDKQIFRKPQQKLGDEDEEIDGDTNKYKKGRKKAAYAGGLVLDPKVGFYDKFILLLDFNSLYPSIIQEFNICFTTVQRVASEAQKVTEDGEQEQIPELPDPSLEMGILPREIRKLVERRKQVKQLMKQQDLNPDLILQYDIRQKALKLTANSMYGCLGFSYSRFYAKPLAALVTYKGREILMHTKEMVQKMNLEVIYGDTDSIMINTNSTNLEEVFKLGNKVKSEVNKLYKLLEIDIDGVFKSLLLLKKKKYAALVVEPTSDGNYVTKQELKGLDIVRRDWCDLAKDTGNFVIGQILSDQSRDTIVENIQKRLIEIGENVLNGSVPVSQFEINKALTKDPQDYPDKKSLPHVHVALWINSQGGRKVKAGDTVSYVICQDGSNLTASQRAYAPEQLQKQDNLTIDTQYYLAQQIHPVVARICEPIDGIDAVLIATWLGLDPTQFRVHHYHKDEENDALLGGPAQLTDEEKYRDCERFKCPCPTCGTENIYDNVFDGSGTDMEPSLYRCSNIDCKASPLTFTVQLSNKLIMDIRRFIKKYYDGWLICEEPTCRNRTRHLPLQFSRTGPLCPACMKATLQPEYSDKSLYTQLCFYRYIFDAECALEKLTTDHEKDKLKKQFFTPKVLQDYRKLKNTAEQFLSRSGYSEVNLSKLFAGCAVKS
In short: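 Cellular polymerase taken from crude HSV1-infected HeLa extract, assayed without (NH4)2SO4. Inhibitor came as 20 µL of a 3-h, 37 °C enzymatic phosphorylation mixture, in 50 mM Tris pH 8 with 5 mM MgCl2, activated salmon sperm DNA and 0.05 mM each dNTP ([3H]dTTP). Incubation 1 h at 37 °C, then TCA-insoluble radioactivity counted.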

MRC5 [5] = test: Compound was tested for 50% inhibition of HSV-1 induced cytopathic effect in MRC-5 cells; 3-6; details: Homo sapiens, read-out: ED50 (the source's name)
MRC5 [6] = test: Compound was tested for 50% inhibition of HSV-1 induced cytopathic effect in MRC-5 cells; Not active; details: Homo sapiens, read-out: ED50 (the source's name)

Row | Compound | Phosphorylation (Human alphaherpesvirus 1 [2]) | Inhibition (Human alphaherpesvirus 1 [3]) | inhibition [4] | further results
1 | Nc1nc(O)c2ncn(COCCCO)c2n1 | 88% | – | – | EC50 (MRC5 [1]): 50 µg/mL (≈ 209 µM)
2 | Nc1nc(O)c2ncn(COCC(O)CO)c2n1 (single isomer, unassigned; form 1) [listing 1 of 2 here] | – | 54% | – | –
3 | Nc1nc2c(ncn2COC(CO)CO)c(=O)[nH]1 [GANCICLOVIR] | – | 60% | 17% | –
4 | Nc1nc(O)c2ncn(COCC(F)CO)c2n1 (centres undefined) | 42% | – | – | EC50 (MRC5 [1]): 25 µg/mL (≈ 97.2 µM)
5 | Nc1nc2c(ncn2COCCO)c(=O)[nH]1 [ACYCLOVIR] | – | 86% | 37% | –
6 | Nc1nc(O)c2ncn(COCC(O)CO)c2n1 (centres undefined) [listing 1 of 2 here] | 59% | 36% | – | EC50 (MRC5 [5]): 3 µg/mL (≈ 11.8 µM)
7 | Nc1nc(O)c2ncn(COCC(O)CO)c2n1 (single isomer, unassigned; form 1) [listing 2 of 2 here] | – | – | 10% | –
8 | CC(O)COCn1cnc2c(O)nc(N)nc21 (centres undefined) | 5% | – | – | EC50 (MRC5 [1]): 100 µg/mL (≈ 418 µM)
9 | Nc1nc(O)c2ncn(COCC(O)CO)c2n1 (centres undefined) [listing 2 of 2 here] | – | – | 6% | –
10 | Nc1nc(O)c2ncn(COCC(O)CF)c2n1 (centres undefined) | 4% | – | – | EC50 (MRC5 [6]): > 100 µg/mL
11 | Nc1nc(O)c2ncn(COCC(O)CO)c2n1 (single isomer, unassigned; form 2) | – | 14% | – | –
